Only some compounds are listed: those with a hit (about 2.9% of all), similar ones and a draw of the others.
DENV2 CPE rescue: inhibitors of DENV2 cytopathic effect, primary screen, cell-based, plate reader, single concentration; DENV2-infected cells, cytopathic effect rescue; AID 651640, 2012; CPE inhibition, % at 9.99 µM; actives 1.7% (n = 350,000); in the data active means CPE inhibition above about 20%, passing the limit was not always enough; inconclusive means no clear call, values can overlap the other calls; tested in BHK-21 cells;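 further: 0% = median of neutral control wells and 100% = median of positive control wells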
CAL PDZ FP-1: untagged CAL PDZ binding inhibitors, primary screen, biochemical, fluorescence polarization, HTS. Golgi-associated PDZ and coiled-coil motif-containing protein (Homo sapiens), Q9HD26. purified CAL PDZ, TMR-peptide fluorescence polarization, 1 h. inhibition, % at 24.9 µM. actives 0.92% (n = 300,000). AID 602252, 2012;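 active means mean inhibition of at least 30% with at least half of replicates also reaching 30%; inconclusive means no clear call, values can overlap the other calls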;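 further: 0% = DMSO neutral control and 100% = excess unlabeled competitor peptide PRC23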
S100A4 inh HTS: inhibitors of S100A4-myosin IIA peptide binding, primary screen, biochemical, fluorescence polarization, TAMRA-MyoIIA peptide; actives 0.14% (n = 360,000); Protein S100-A4 (Homo sapiens), P26447; inhibition, % at 10.7 µM;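 active means mean inhibition of at least 70% across replicates, with every replicate also reaching that level; inconclusive means mean inhibition reaches 70% but some replicates fall short; inactive means mean inhibition below 70%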
Target sequence (P26447 whole entry, looked up): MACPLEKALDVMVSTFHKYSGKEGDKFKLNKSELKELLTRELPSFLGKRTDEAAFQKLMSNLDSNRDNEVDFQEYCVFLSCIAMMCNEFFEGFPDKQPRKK
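Test system: S100A4 monomer protein; Medium: HEPES pH 7.2 with CaCl2, KCl, NaCl, DTT, Triton; Probe or stimulus: TAMRA-labelled myosin IIA heavy-chain peptide probe, 5 nM; Doses: one dose per compound; Times: polarization read 5 min after assay mix addition, stable 5–60 min; Benchmarks: neutral control DMSO, positive control TFP.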
CAL PDZ FP-2: CAL PDZ peptide-binding inhibitors, primary screen, biochemical, fluorescence polarization, Cer-tagged CAL PDZ, HTS. actives 0.02% (n = 330,000). purified CAL PDZ, TMR-peptide fluorescence polarization, 1 h. inhibition, % at 20 µM. Golgi-associated PDZ and coiled-coil motif-containing protein (Homo sapiens), Q9HD26;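 active means highest replicate inhibition of at least 40%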;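 further: plate controls were DMSO neutral control wells for no effect and unlabeled competitor peptide control wells for full effect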
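material = purified tagged CAL PDZ domain construct (CerCALP) | buffer or medium = sodium phosphate/NaCl buffer pH 7.4 with TCEP, IgG, Thesit | reagent = TMR-labelled reporter peptide T*-PRC34 bound in PDZ groove | incubation = 1 h room-temperature incubation prior to read | measured by = fluorescence polarization (mP) | evaluation = percent inhibition from loss of millipolarization | control set = unlabelled peptide and DMSO controls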
SIRT5 inh: SIRT5 desuccinylase inhibitors, primary screen, biochemical, fluorescence imaging, single point, set 5. actives 1.1% (n = 330,000). NAD-dependent protein deacylase sirtuin-5, mitochondrial (Homo sapiens), Q9NXA8. inhibition, % at 15 µM. Purified SirT5, succinyl-peptide AMC, trypsin-coupled fluorescence; in the data active means inhibition above about 15%; inconclusive means no clear call, values can overlap the other calls
Target sequence (Q9NXA8 whole entry, looked up): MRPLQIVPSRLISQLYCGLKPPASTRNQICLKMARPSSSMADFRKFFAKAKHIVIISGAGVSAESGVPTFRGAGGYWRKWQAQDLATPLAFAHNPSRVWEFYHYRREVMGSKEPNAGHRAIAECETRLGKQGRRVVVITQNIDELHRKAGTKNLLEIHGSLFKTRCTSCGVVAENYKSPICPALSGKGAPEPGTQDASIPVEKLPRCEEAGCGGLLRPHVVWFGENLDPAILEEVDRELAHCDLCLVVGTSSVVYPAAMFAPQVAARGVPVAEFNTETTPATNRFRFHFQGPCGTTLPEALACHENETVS
ERAP1 HTS inh: human ERAP1 aminopeptidase inhibitors, primary screen, biochemical, single point, plate reader; AID 652197, 2013; inhibition, % at 10.7 µM; actives 0.15% (n = 340,000); recombinant ERAP1, Leu-AMC fluorescence, 60 min;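 active means mean replicate inhibition of at least 30%, or all replicates individually reaching that 30% level; inactive means mean below 30% and not every replicate reaching it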;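 further: 0% = neutral control wells and 100% = L-leucinethiol positive control wells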
Starred values were filed as active, the others as inactive; ? = inconclusive; · = no result shown; ! = not confirmed by another sample.

SMILES | DENV2 CPE rescue | CAL PDZ FP-1 | S100A4 inh HTS | CAL PDZ FP-2 | SIRT5 inh | ERAP1 HTS inh
COc1cc(OC)cc(C(=O)Oc2ccc(/C=N/Nc3nc4ccccc4s3)cc2OC)c1 | · | · | · | -1 | · | ·
COc1ccc(C2=Nc3ccccc3N(C(=O)c3ccncc3)C2C(=O)NC(C)C)cc1 (centres undefined) | 59* | · | -3 | · | 3 | ·
CCOC(=O)[C@H]1[C@H]2COc3ccc(Br)cc3[C@@H]2N2C(=O)CN(Cc3ccco3)C(=O)[C@@]12C | 50* | -6 | -4 | -2 | · | ·
COCC(=O)Nc1ccc2c(c1)OC[C@H](C)N(C(=O)c1ccncc1)C[C@H](C)[C@H](OC)CN(C)C2=O | 13 | · | 0 | · | -6 | -1
Cc1nn(C)cc1CN(C)C(=O)c1ccc(OC2CCN(Cc3ccccn3)CC2)cc1 | 0 | -2 | 41 | -3 | -1 | -1
O=S(=O)(c1ccccc1)N1CC2(C1)[C@@H](c1ccccc1)[C@@H](CO)N2CC1CCCC1 | 27* | · | -5 | · | 13 | 1
CN(C)C1(CNC(=O)Nc2ccccc2)CCCCC1 | 4 | -4 | -2 | -2 | -48 | -4
N=c1c(C(=O)NC2CCCCC2)cc2c(=O)n3ccccc3nc2n1Cc1ccc(F)cc1 | 4 | -3 | 6 | -1 | 23* | -6
CO[C@H]1CN(C)C(=O)c2cc(NC(=O)NC(C)C)ccc2OC[C@@H](C)N(Cc2ccc(-c3ccccn3)cc2)C[C@H]1C | -3 | · | 4 | · | 7 | -2
CCCC#Cc1ccc(CC[C@H]2O[C@H]3CC[C@@H](CO)O[C@H]3C[C@H]2NS(=O)(=O)c2ccccc2)cc1 | 10 | · | 3 | · | 20* | -1
Cc1noc(C)c1S(=O)(=O)N(C)C[C@H]1OCCCC[C@@H](C)Oc2ccc(NC(=O)Nc3ccc4c(c3)OCO4)cc2C(=O)N([C@H](C)CO)C[C@@H]1C | 3 | · | · | · | · | ·
CCOC(=O)c1ccc(S(=O)(=O)N2CCC(C(=O)OCC)CC2)cc1 | · | -5 | 0 | -2 | 0 | -11
CCCN[C@@H]1C(=O)N2C(C(=O)OCCC)=C(C)CS[C@H]12 | 72* | -6 | 0 | 0 | 1 | 2
Cc1ccc(C)c(N2CCN(C(=O)c3cccn4c(=O)c5sccc5nc34)CC2)c1 | -4 | -5 | -1 | -4 | 19* | 10
CO[C@@H]1CN(C)C(=O)c2cc(NC(=O)c3ccccc3F)ccc2OC[C@H](C)N(C)C[C@@H]1C | 10 | · | 9 | · | -5 | 2
CCCNC(=O)Nc1ccc2c(c1)OC[C@@H](C)N(Cc1cccnc1)C[C@@H](C)[C@H](OC)CN(C)C2=O | 1 | · | 3 | · | 3 | ·
CN(C)CC#Cc1ccc([C@@H]2[C@H](CO)N3CCCCN(C(=O)Nc4cc(F)ccc4F)C[C@@H]23)cc1 | -14 | · | -4 | · | -2 | 1
COc1ccccc1-c1cccc(-c2nc(C(=O)Nc3nccs3)cc3c2[C@@H](CCO)N(C(=O)CC2CC2)C3)c1 | 5 | · | ? | · | 16* | 45*
COc1ccc(CN(C)C[C@@H]2Oc3ccc(NC(=O)Cc4cn(C)c5ccccc45)cc3CC(=O)N([C@H](C)CO)C[C@@H]2C)cc1 | -2 | · | 7 | · | 11 | 2
O=C(C[C@H]1CC[C@@H]2[C@H](COC[C@@H](O)CN2C(=O)c2cccnc2)O1)NCc1ccc(-c2ccccc2)cc1 | 23* | · | -27 | · | -2 | 1
CCC(C)Sc1cccc(-c2nc3ccc(C)cn3c2NC2CCCCC2)c1 (centres undefined) | 60*! | -3 | -8 | 1 | · | -2
COCCCNc1ncnc2c1sc1nc(-c3ccco3)c3c(c12)CC(C)(C)OC3 | 1 | -5 | -3 | -2 | 19* | ·
O=C(NC1CCC1)[C@H]1[C@H](CO)[C@H]2Cn3c(ccc(-c4ccc(F)cc4)c3=O)[C@@H]1N2 | 3 | · | -30 | · | -32 | 0
CCc1c(C)c(C#N)c2nc3ccccc3n2c1NCCCN(C)C | 6 | · | 1 | · | 0 | -3
CC(=O)N(C)C[C@H]1[C@H](c2ccc(-c3ccccc3F)cc2)[C@@H](CO)N1C(C)=O | 32* | · | 0 | · | -1 | -2
SMILES | DENV2 CPE rescue | CAL PDZ FP-1 | S100A4 inh HTS | CAL PDZ FP-2 | SIRT5 inh | ERAP1 HTS inh
Cc1ccc(S(=O)(=O)Nc2cccnc2)c(C)c1C | 3 | -2 | 4 | -1 | 15* | 0
CCN1C[C@@H]2[C@@H]3C(=O)N(Cc4ccccc4)C(=O)[C@@H]3[C@](Cc3ccccc3)(C1=O)N2C(=O)c1ccc(C)cc1 | 7 | -2 | -3 | -1 | 17* | -1
COc1ccc(S(=O)(=O)N(C)C[C@H]2Oc3c(NC(=O)CCCCCC(=O)Nc4ccccc4N)cccc3C(=O)N([C@H](C)CO)C[C@@H]2C)cc1 | 4 | · | -13 | · | -3 | 1
CC(C)(C)CN1C(=O)C(=O)NC[C@@H]1CCCCN | 136* | 4 | 0 | 1 | · | ·
COc1ccccc1C#Cc1cnc2c(c1)C(=O)N([C@H](C)CO)C[C@@H](C)[C@H](CN(C)C(=O)CN(C)C)O2 | 10 | · | 0 | · | 5 | 1
CCCCn1c(N)c(N(CCC(C)C)C(=O)C2CC(=O)N(c3ccc4c(c3)OCCO4)C2)c(=O)[nH]c1=O (centres undefined) | -9 | -6 | -1 | 13 | 1 | 17
